Key:
Assay type in all cases: ADME, organism-based; call rule not given here
Spleen = assay: Biodistribution in spleen of C.B.-17/Icr +/+ Jcl mouse xenografted with human LNCAP and PC3 cells at 25.9 MBq, iv after 1 hr; details: in vivo
Summary of the method: (§1)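 Radioiodinated (¹²⁵I) tracer given by tail-vein injection to mice bearing LNCaP (left shoulder) and PC-3 (right shoulder) xenografts, 22–24 g, grown to about 5–10 mm. Groups of n=4 were decapitated at 2 min, 30 min, 1 h, 3 h or 6 h. Tissues were weighed and counted, and uptake was expressed as %ID/g (mean ± SD).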

Blood = assay: Biodistribution in blood of C.B.-17/Icr +/+ Jcl mouse xenografted with human LNCAP and PC3 cells at 25.9 MBq, iv after 1 hr; details: in vivo
Summary of the method: (§2)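 ¹²⁵I-labelled tracer given iv by tail vein to mice (22–24 g) bearing LNCaP (left shoulder) and PC-3 (right shoulder) xenografts of about 5–10 mm, grown from 1–5 × 10⁶ cells in 1:1 Matrigel. n=4 per time point; decapitated at 2 min, 30 min, 1, 3, 6 h. Tissues weighed and counted; uptake as %ID/g, mean ± SD.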

Nucleic Acid [1] = assay: Ratio of drug level in human LNCAP cells xenografted in C.B.-17/Icr +/+ Jcl mouse to muscle of C.B.-17/Icr +/+ Jcl mouse xenografted with human LNCAP and PC3 cells at 25.9 MBq, iv after 30 mins; details: in vivo, 0.5 h
Summary of the method: (§3)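 Tumor-to-blood and tumor-to-muscle ratios were calculated from %ID/g values in ¹²⁵I-tracer biodistribution in LNCaP/PC-3 xenografted mice. Tail-vein dosing, n=4 per time point, sacrifice at 2 min, 30 min, 1, 3 or 6 h.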

Intestine = assay: Biodistribution in intestine of C.B.-17/Icr […] Jcl mouse xenografted with human LNCAP and PC3 cells at 25.9 MBq, iv after 6 hrs; details: in vivo; summary of the method: as §2
Nucleic Acid [2] = assay: Ratio of drug level in human PC3 cells xenografted in C.B.-17/Icr +/+ Jcl mouse to muscle of C.B.-17/Icr +/+ Jcl mouse xenografted with human LNCAP and PC3 cells at 25.9 MBq, iv after 3 hrs; details: in vivo
Summary of the method: (§4)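 Mice (22–24 g) carried PC-3 (right shoulder) and LNCaP (left shoulder) tumors, raised by injecting 1–5 × 10⁶ cells in 1:1 PBS/Matrigel and used at about 5–10 mm diameter. [¹²⁵I]-tracer was given via the tail vein, n=4 per time point, and mice were decapitated at 2 min, 30 min, 1, 3 or 6 h. Tissues were weighed and γ-counted as %ID/g. Tumor/blood and tumor/muscle ratios were taken from %ID/g, mean ± SD.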

Nucleic Acid [3] = assay: Ratio of drug level in human PC3 cells xenografted in C.B.-17/Icr +/+ Jcl mouse to muscle of C.B.-17/Icr +/+ Jcl mouse xenografted with human LNCAP and PC3 cells at 25.9 MBq, iv after 2 mins; details: in vivo; summary of the method: as §4
[4] = Ratio of drug level in human PC3 cells xenografted in C.B.-17/Icr +/+ Jcl mouse to blood of C.B.-17/Icr +/+ Jcl mouse xenografted with human LNCAP and PC3 cells at 25.9 MBq, iv after 3 hrs; details: PC3 tumour xenograft relative to blood; summary of the method: as §4
Lung [5] = assay: Biodistribution in lung of C.B.-17/Icr +/+ Jcl mouse xenografted with human LNCAP and PC3 cells at 25.9 MBq, iv after 1 hr; details: in vivo; summary of the method: as §1
[6] = Ratio of drug level in human PC3 cells xenografted in C.B.-17/Icr +/+ Jcl mouse to blood of C.B.-17/Icr +/+ Jcl mouse xenografted with human LNCAP and PC3 cells at 25.9 MBq, iv after 2 mins; details: PC3 tumour xenograft relative to blood; summary of the method: as §4
Liver [7] = assay: Biodistribution in liver of C.B.-17/Icr […] Jcl mouse xenografted with human LNCAP and PC3 cells at 25.9 MBq, iv after 1 hr; details: in vivo; summary of the method: as §2
LNCaP = assay: Biodistribution in LNCAP cells in C.B.-17/Icr +/+ Jcl mouse xenografted with human LNCAP and PC3 cells at 25.9 MBq, iv after 3 hrs; details: in vivo; summary of the method: as §2
[8] = Ratio of drug level in human LNCAP cells xenografted in C.B.-17/Icr +/+ Jcl mouse to blood of C.B.-17/Icr +/+ Jcl mouse xenografted with human LNCAP and PC3 cells at 25.9 MBq, iv after 3 hrs; details: LNCAP tumour xenograft relative to blood; summary of the method: as §3
[9] = Ratio of drug level in human LNCAP cells xenografted in C.B.-17/Icr +/+ Jcl mouse to blood of C.B.-17/Icr +/+ Jcl mouse xenografted with human LNCAP and PC3 cells at 25.9 MBq, iv after 1 hr; details: LNCAP tumour xenograft relative to blood; summary of the method: as §3
Stomach [10] = assay: Biodistribution in stomach of C.B.-17/Icr +/+ Jcl mouse xenografted with human LNCAP and PC3 cells at 25.9 MBq, iv after 3 hrs; details: in vivo; summary of the method: as §1
Liver [11] = assay: Drug excretion in C.B.-17/Icr […] Jcl mouse liver xenografted with human LNCAP and PC3 cells at 25.9 MBq, iv; details: in vivo
Muscle tissue = assay: Biodistribution in muscle of C.B.-17/Icr +/+ Jcl mouse xenografted with human LNCAP and PC3 cells at 25.9 MBq, iv after 30 mins; details: in vivo, 0.5 h; summary of the method: as §1
Lung [12] = assay: Biodistribution in lung of C.B.-17/Icr +/+ Jcl mouse xenografted with human LNCAP and PC3 cells at 25.9 MBq, iv after 30 mins; details: in vivo, 0.5 h; summary of the method: as §1
[13] = Ratio of drug level in human PC3 cells xenografted in C.B.-17/Icr +/+ Jcl mouse to blood of C.B.-17/Icr +/+ Jcl mouse xenografted with human LNCAP and PC3 cells at 25.9 MBq, iv after 1 hr; details: PC3 tumour xenograft relative to blood; summary of the method: as §4
Stomach [14] = assay: Biodistribution in stomach of C.B.-17/Icr +/+ Jcl mouse xenografted with human LNCAP and PC3 cells at 25.9 MBq, iv after 1 hr; details: in vivo; summary of the method: as §1
Lung [15] = assay: Biodistribution in lung of C.B.-17/Icr +/+ Jcl mouse xenografted with human LNCAP and PC3 cells at 25.9 MBq, iv after 2 mins; details: in vivo; summary of the method: as §1
Thyroid gland = assay: Biodistribution in thyroid of C.B.-17/Icr +/+ Jcl mouse xenografted with human LNCAP and PC3 cells at 25.9 MBq, iv after 3 hrs; details: in vivo; summary of the method: as §1
Kidney = assay: Biodistribution in kidney of C.B.-17/Icr +/+ Jcl mouse xenografted with human LNCAP and PC3 cells at 25.9 MBq, iv after 30 mins in presence of 2-PMPA; details: in vivo, 0.5 h
Summary of the method: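 Blocking study: ¹²⁵I-labelled tracer coinjected iv by tail vein with 2-PMPA (50 mg/kg) in LNCaP/PC-3 xenograft-bearing mice (22–24 g). Mice decapitated 30 min after injection; tissues weighed and counted; uptake as %ID/g.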

With O=C(O)CC[C@H](NC(=O)N[C@@H](CSC1CC(=O)N(CCCC[C@H](NC(=O)CNC(=O)c2cccc([125I])c2)C(=O)O)C1=O)C(=O)O)C(=O)O (some centres not stated) the Drug uptake (Spleen) was 36.5 % ID/g, the Drug uptake (Blood) was 1 % ID/g and the Ratio (Nucleic Acid [1]) was 11.1. For the same compound, the Drug uptake (Intestine) was 5.3 % ID/g, the Ratio (Nucleic Acid [2]) was 1.5 and the Ratio (Nucleic Acid [3]) was 1.9. For the same compound, the Kp at 3 h [4] was 0.4, the Drug uptake (Lung [5]) was 2.5 % ID/g and the Kp at 2 min [6] was 0.4. For the same compound, the Drug uptake (Liver [7]) was 13.9 % ID/g, the Drug uptake (LNCaP) was 9.5 % ID/g and the Kp at 3 h [8] was 13.8. For the same compound, the Kp at 1 h [9] was 6.9, the Drug uptake (Stomach [10]) was 1 %ID and the Drug excretion (Liver [11]) was “Active”. For the same compound, the Drug uptake (Muscle tissue) was 0.6 % ID/g, the Drug uptake (Lung [12]) was 2.9 % ID/g and the Kp at 1 h [13] was 0.7. For the same compound, the Drug uptake (Stomach [14]) was 1 %ID, the Drug uptake (Lung [15]) was 6.8 % ID/g and the Drug uptake (Thyroid gland) was 0.01 %ID. For the same compound, the Drug uptake (Kidney) was “Not Active”.

From ChEMBL document CHEMBL2429791, “Preparation of asymmetric urea derivatives that target prostate-specific membrane antigen for SPECT imaging” (J Med Chem, 2013)
